Bioassay records (PubChem)
GPR7 antagonist = antagonists of human GPR7 (neuropeptides B/W receptor 1). P48145. GPR7-expressing cells, fluorescence antagonist assay. inhibition, % at 4.4 µM. 290,000 tested, 1.1% active. AID 1861; in the data active means inhibition above about 16%, passing the limit was not always enough;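 further: cells stimulated with the agonist NPW; 0% = agonist with vehicle and 100% = vehicle without agonist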
Target sequence (P48145 whole entry, looked up): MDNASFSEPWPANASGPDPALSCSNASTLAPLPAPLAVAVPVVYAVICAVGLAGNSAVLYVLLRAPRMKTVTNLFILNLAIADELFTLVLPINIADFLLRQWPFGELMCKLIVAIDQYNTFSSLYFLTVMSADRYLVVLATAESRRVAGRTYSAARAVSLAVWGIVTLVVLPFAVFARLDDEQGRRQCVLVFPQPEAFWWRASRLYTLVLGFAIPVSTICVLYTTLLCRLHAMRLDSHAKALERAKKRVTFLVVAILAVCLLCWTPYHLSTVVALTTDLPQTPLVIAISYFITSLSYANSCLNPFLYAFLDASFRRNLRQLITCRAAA
TAAR1 antag = human TAAR1 antagonism | Q96RJ0 | CHO RD-HGA16 TAAR1, Fluo-8 calcium fluorescence, antagonist | inhibition, % at 3 µM | 360,000 tested, 1.5% active | AID 624466;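 active means inhibition above a per-plate cutoff, the mean inhibition of test compounds on that plate plus 3 SD, cut at about 49% in these data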;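 further: 0% = DMSO plus EC80 beta-PEA response and 100% = DMSO alone without agonist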
Target sequence (Q96RJ0 whole entry, looked up): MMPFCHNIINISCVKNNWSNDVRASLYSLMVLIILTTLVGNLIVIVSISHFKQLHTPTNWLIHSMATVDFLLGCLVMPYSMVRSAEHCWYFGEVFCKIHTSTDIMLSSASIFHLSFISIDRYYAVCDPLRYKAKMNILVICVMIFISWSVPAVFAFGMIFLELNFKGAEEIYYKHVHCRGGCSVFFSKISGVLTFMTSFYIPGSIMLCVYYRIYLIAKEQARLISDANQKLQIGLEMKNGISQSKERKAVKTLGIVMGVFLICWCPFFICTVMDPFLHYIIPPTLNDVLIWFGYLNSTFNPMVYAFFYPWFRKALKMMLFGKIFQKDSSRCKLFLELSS
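Assay system: CHO-derived RD-HGA16 cells stably expressing human TAAR1 plus Gα16. Timing: 140 s kinetic read after compound, 140 s after agonist. Technique: kinetic Fluo-8 calcium fluorescence measurement. Measure: % inhibition of agonist calcium response.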
CHO parental Ca = counter-screen: ATP calcium response change in parental CHO cells | 330,000 tested, 0.63% active | parental CHO-K1, ATP-induced calcium, Fluo-8 fluorescence | inhibition, % at 5.6 µM | AID 463079;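 active means inhibition above that plate's mean sample inhibition plus 3 SD, cut at about 26% in these data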;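 further: 0% = ATP-challenged DMSO wells and 100% = DMSO wells without ATP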
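Material – parental CHO cells · Reagent – ATP stimulus · Compound – single nominal dose of 5.6 µM per compound · Detection – Fluo-8 fluorescence · Read-out basis – percent inhibition of calcium signal · Controls – ATP-challenged DMSO wells low, unchallenged DMSO wells high · Repeats – no replicates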
TAAR1 ag = agonists of human TAAR1 | activation, % at 3 µM | 360,000 tested, 0.99% active | AID 624467 | CHO RD-HGA16 TAAR1, Fluo-8 calcium fluorescence; vehicle wells 0%, saturating PEA agonist 100%;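 active means activation above the mean activation of all test compounds in the run plus 3 SD, cut at about 38% in these data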
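Benchmarks: low control DMSO, high control PEA (EC100); System: CHO RD-HGA16 cells carrying human TAAR1 plus Gα16; Detection: Fluo-8 fluorescence, 5 s baseline then 140 s kinetic read; Schedule: 17-24 h plating, Fluo-8 75 min 37 °C, 30 min RT; Read-out basis: % activation from peak over basal fluorescence ratio, DMSO-to-PEA scaled.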
OX1R antag-1 = blocks the human orexin 1 receptor | CHO/OX1R cells, Fluo-8 calcium fluorescence, orexin A | 330,000 tested, 0.43% active | inhibition, % at 5 µM;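 active means inhibition above its plate's threshold, mean inhibition of all tested compounds on the plate plus 3 SD, cut at about 37% in these data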;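 further: 0% = orexin A challenge wells and 100% = SB-334867-A antagonist wells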
OX1R antag-2 = OX1R (human) antagonism. O43613. OX1R-expressing cells, FRET antagonist read-out. inhibition, % at 6.6 µM. 330,000 tested, 1.8% active. AID 485270; in the data active means inhibition mostly above about 38%, no sharp cut-off; inactive means mostly below about 40%;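 further: 0% = agonist challenge alone and 100% = reference antagonist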
TAAR1 ag confirm = confirmation of human TAAR1 agonists. 2,400 tested, 82% active. shares compounds with TAAR1 ag. AID 651783. activation, % at 3 µM. CHO RD-HGA16 TAAR1, Fluo-8 calcium fluorescence; scaled: DMSO 0%, maximal phenethylamine 100%;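 active means activation above a cutoff set at the run's mean compound activation plus 3 SD, cut at about 39% in these data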
Ga16 ag counter = nonselective agonism, TAAR1 counter-screen; CHO-Ga16 parental, Fluo-8 calcium fluorescence; normalized to maximal ATP response, DMSO zero; AID 651787; shares compounds with TAAR1 ag; activation, % at 3 µM; 2,400 tested, 50% active;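 active means activation above the run cutoff, the mean activation over all tested wells plus 3 SD, cut at about 12% in these data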;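 further: 0% = DMSO wells and 100% = maximal ATP response on the peak over basal ratio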
TAAR1 desens = human TAAR1 agonist that also desensitizes the receptor. inhibition, % at 3 µM. shares compounds with TAAR1 ag. 2,400 tested, 46% active. CHO RD-HGA16 hTAAR1, Fluo-8 calcium, beta-PEA response inhibition. AID 651951;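 active means inhibition above the run cutoff, the mean inhibition of all test compounds plus 3 SD, cut at about 49% in these data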;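 further: beta-PEA stimulus applied at its EC80; loss of beta-PEA calcium signal after compound pretreatment read as receptor desensitization; 0% = DMSO with beta-PEA at EC80 and 100% = DMSO alone without agonist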
Ga16 nonsel ant = counter-screen for TAAR1 agonists: nonselective Ga16 antagonists; shares compounds with TAAR1 ag; CHO-Ga16 ATP-induced calcium, Fluo-8 fluorescence; inhibition, % at 3 µM; 2,400 tested, 39% active;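 active means inhibition above the plate's mean compound inhibition plus 3 SD, computed per plate, cut at about 22% in these data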;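 further: 0% = EC80 ATP with DMSO and 100% = DMSO wells without ATP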
An asterisk follows results filed as active; . = no result given. Most compounds without a hit are left out; they make up all but 4.6% or so of the library.

SMILES | GPR7 antagonist | TAAR1 antag | CHO parental Ca | TAAR1 ag | OX1R antag-1 | OX1R antag-2 | TAAR1 ag confirm | Ga16 ag counter | TAAR1 desens | Ga16 nonsel ant
CC(=O)Oc1ccc(NC(=O)Cc2ccccc2)cc1 | 5 | 2 | 4 | 1 | -20 | 3 | . | . | . | .
S=C(Nc1ccccc1Cl)NC1CCN(Cc2ccccc2)CC1 | -1 | -10 | -11 | 4 | -24 | 9 | . | . | . | .
Cc1nc2ccccc2nc1OCc1ccc([N+](=O)[O-])cc1 | 0 | 6 | -7 | 3 | -25 | 26 | . | . | . | .
C/C(=N\NC(=O)c1nnn(-c2nonc2N)c1-c1cccs1)c1ccc(C)cc1 | -16 | 10 | -9 | 103* | -7 | 7 | 104* | 72* | 16 | 6
NC(=O)c1cc(-c2csc(NCCc3ccccc3)n2)ccc1O | -1 | -11 | -16 | 49* | -17 | 15 | 46* | 6 | 21 | 19
O=C(Nc1ccc2nc3n(c(=O)c2c1)CCCC3)c1cccc([N+](=O)[O-])c1 | -8 | 4 | -16 | 1 | -19 | 38 | . | . | . | .
CCOC(=O)N1CCC(NC(=O)C(NC(=O)C2CCC(C)CC2)C(C)CC)CC1 (centres undefined) | -6 | . | . | . | . | . | . | . | . | .
CC(Oc1ccc(Cl)cc1Cl)C(=O)Nc1ccc(N2CCN(C)CC2)cc1 (centres undefined) | 3 | 5 | -18 | 53* | -17 | 8 | 60* | 6 | 32 | 12
CCOC(=O)Cc1cnc(NC(=O)Cn2nnc(-c3ccc(OCC)cc3)n2)s1 | 6 | 5 | -14 | 34 | -9 | 2 | . | . | . | .
Cc1c(C(=O)N2CCc3ccccc3C2)oc2ccc(S(=O)(=O)N3CC(C)CC(C)C3)cc12 (centres undefined) | 2 | . | -27 | . | -20 | 18 | . | 3 | . | 4
Cc1cccc(NC(=O)c2cc(=O)c3ccccc3o2)n1 | 11 | 7 | -10 | 7 | 2 | 25 | . | . | . | .
COc1ccccc1CCNC(=O)CC1C(=O)NCCN1CCCc1ccccc1 (centres undefined) | 3 | 17 | -24 | 74* | -33 | 25 | 71* | 2 | 43 | 11
O=c1ccc2[n+]([O-])c3ccc(O)cc3oc-2c1 | -6 | 8 | . | 58* | . | . | 32 | 42* | 26 | 42*
OC(COC(c1ccc(Cl)cc1)c1ccc(Cl)cc1)CN1CCc2ccccc2C1 (centres undefined) | -11 | 25 | -20 | 82* | -41 | -6 | 81* | 3 | 49* | 13
CCC1(c2ccccc2)NC(=O)N(CC(=O)Nc2ccccc2N2CCCCC2)C1=O (centres undefined) | -1 | 52* | -20 | 70* | -26 | 13 | 78* | 45* | 63* | 30*
NC(N)=Nc1cc2ccccc2c2ccccc12 | -6 | . | -10 | . | -3 | -2 | . | 3 | . | 6
CCOC(=O)c1c2n(c3ccc(OC(C)=O)cc13)CCC2 | -7 | -7 | -9 | 1 | -18 | 5 | . | . | . | .
Cc1cc(C)c2sc(N(CCCN(C)C)C(=O)COc3ccc(Cl)cc3)nc2c1 | 9 | 20 | 7 | 35 | -8 | 14 | . | . | . | .
O=C(Cc1csc2ccccc12)NCC1CC1 | . | 3 | . | 0 | . | . | . | . | . | .
O=[N+]([O-])c1ccccc1NC(=S)N/N=C/c1ccc(O)c(O)c1 | -6 | 13 | 4 | 52* | -12 | 16 | 84* | 6 | 56* | 10
Cc1cc(Nc2ccccc2)nc(NCc2ccccc2)n1 | 37* | 31 | 15 | 56* | -2 | 32 | 76* | 36* | 53* | 37*
CCCn1cnc2c(c1=O)c1nc3ccccc3nc1n2CCC1=CCCCC1 | -11 | . | . | . | . | . | . | . | . | .
COP(=O)(OC)c1nc(-c2cccc3ccccc23)oc1NCCc1ccccc1 | 6 | 75* | -21 | 74* | -35 | -2 | 88* | 8 | 83* | 27*
O=C(Nc1ccc(OCCO)cc1)c1csc([C@@H]2C[C@H](O)[C@@H](CO)O2)n1 | . | -21 | . | 5 | . | . | . | . | . | .
CCCN1C(=O)/C(=C\C=C2\N(CC)c3ccccc3C2(C)C)SC1=S | -2 | 65* | . | 69* | . | . | 50* | 66* | 73* | 82*
SMILES | GPR7 antagonist | TAAR1 antag | CHO parental Ca | TAAR1 ag | OX1R antag-1 | OX1R antag-2 | TAAR1 ag confirm | Ga16 ag counter | TAAR1 desens | Ga16 nonsel ant
O=C(CCCC(=O)c1ccccc1)NCCc1ccccc1 | -7 | 75* | -12 | 47* | -17 | 9 | 50* | 15* | 90* | 14
Cc1nc(Nc2ccc(C(=O)O)cc2)sc1-c1ccccc1 | 18 | 31 | 2 | 62* | 13 | -8 | 71* | 63* | 61* | 44*
O=C(CNC(=O)c1ccccc1Br)N/N=C/c1ccccc1O | -9 | 24 | -13 | 47* | -11 | 29 | 67* | 3 | 40 | 7
O=C(NC1CCCCC1)c1cc(-c2ccc(F)cc2)on1 | 8 | 4 | -7 | 0 | -11 | 12 | . | . | . | .
O=c1[nH]c(C(F)(F)C(F)(F)C(F)(F)F)no1 | . | 6 | . | 7 | . | . | . | . | . | .
C=CCNc1nc(-c2ccc(O)c(C(N)=O)c2)cs1 | 3 | -27 | 1 | 3 | -9 | 28 | . | . | . | .
CC(=O)C1CCC2C3CC=C4CC(SC(=N)N)CCC4(C)C3CCC12C (centres undefined) | . | 81* | . | 84* | . | . | 111* | 69* | 91* | 53*
COc1ccccc1OCC(=O)Nc1ccc(S(=O)(=O)N2CCCCCC2)cc1 | -10 | 28 | -9 | 6 | 1 | -2 | . | . | . | .
CN(CC(=O)Nc1ccccc1Sc1ccccc1)C1CCCCC1 | -7 | -27 | -25 | -1 | -33 | 19 | . | . | . | .
CN(CC(=O)Nc1ccccc1Cl)C(=O)CCNC(=O)Nc1ccccc1 | . | . | -9 | . | -23 | 10 | . | 7 | . | 6
